# Hits are enriched below; roughly 2% of the tested compounds scored in any of these assays.
# Dynein transport: inhibitors of GR-EGFP nuclear translocation, primary screen, dynein cargo transport inhibitor project, imaging, high-content, 3617.4 mouse cells; test concentration mostly 20 µM; stimulated with dexamethasone, 1 µM; hits give low values; z-score, hits read low; 0.47% of 220,000 active;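 active = plate z-score of nuclear minus cytoplasmic receptor signal below a set negative limit, without overly bright fluorescence or cell loss, cut at about -3.5 in these data, passing the limit was not always enough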;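 also: z-score of nuclear minus cytoplasmic ring GR-EGFP intensity difference per well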
#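 Also added – dexamethasone, 1.0 µM final · Buffer or medium – tet-free, stripped-serum medium · Schedule – induction 48 h, compound 1 h, agonist 30 min · Detection – formaldehyde fixation, Hoechst nuclear stain, 10x automated fluorescence imaging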
# Furin inh: human furin inhibitors, primary screen, biochemical, fluorescence intensity; P09958; purified furin, fluorogenic substrate cleavage; inhibition, % at 20 µM or 30 µM; 0.061% of 220,000 active; in the data active = inhibition above about 25%
# Target sequence (P09958 108-714 limits assumed): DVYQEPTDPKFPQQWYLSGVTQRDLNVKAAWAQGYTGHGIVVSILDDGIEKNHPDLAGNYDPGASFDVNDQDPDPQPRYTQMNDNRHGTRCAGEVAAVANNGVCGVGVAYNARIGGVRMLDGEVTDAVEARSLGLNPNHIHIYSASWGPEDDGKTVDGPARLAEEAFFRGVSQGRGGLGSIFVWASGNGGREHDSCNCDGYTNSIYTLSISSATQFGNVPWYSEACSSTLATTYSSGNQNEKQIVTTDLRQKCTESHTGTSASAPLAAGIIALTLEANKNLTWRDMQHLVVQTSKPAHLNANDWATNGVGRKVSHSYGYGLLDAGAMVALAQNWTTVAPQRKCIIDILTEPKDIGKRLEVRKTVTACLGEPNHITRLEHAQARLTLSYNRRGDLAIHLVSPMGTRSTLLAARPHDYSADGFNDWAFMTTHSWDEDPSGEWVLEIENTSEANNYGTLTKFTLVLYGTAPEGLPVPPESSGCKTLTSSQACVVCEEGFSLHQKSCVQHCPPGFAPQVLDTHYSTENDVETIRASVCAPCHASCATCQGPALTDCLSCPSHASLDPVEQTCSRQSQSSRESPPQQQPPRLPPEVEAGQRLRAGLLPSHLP
# HSV augment: enhancers of HSV replication in host cells, fold increase, host cell viability. HSV replication augmentation in cells. maximum fold increase. 0.005% of 220,000 active. AID 1956, 2009; in the data active = maximum fold increase above about 1.5; inconclusive = no clear call, values can overlap the other calls; tested in PC3 cells
# Autophagy mod: autophagy modulators in MEF cells, primary screen, imaging, high-content, MEF GFP-LC3; calls only at 10 µM (by protocol); 0.98% of 190,000 active; MEF GFP-LC3 puncta imaging; test concentration mostly 10 µM;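 active = percentage of spot-positive cells more than 3 SD above its plate mean, without a fluorescence outlier flag or 80% toxicity; inconclusive = no clear call, values can overlap the other calls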;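 also: spot-positive cell cutoff set from DMSO-treated cells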
# Insulin prom inh: inhibitors of insulin promoter-driven GFP, primary screen, imaging, TRM-6 cells, eGFP reporter, cell count; reporter expression induced with tamoxifen; inhibition, % at 2 µM; 0.9% of 130,000 active; AID 1273, 2008;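 active = inhibition above the mean plus 3 SD, with well images judged a real hit on visual review, cut at about 60% in these data, passing the limit was not always enough; inconclusive = inhibition over the cutoff but images rejected on review; inactive = inhibition not above the cutoff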
# Ins promoter up: insulin promoter activators in MIN6 cells, imaging, high-content screening, mouse beta cells; MIN6 insulin promoter-GFP reporter; hits give high values; z-score at 5 µM; 0.3% of 190,000 active; AID 1625, 2009;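 active = z-score above 3 at 5 µM with at least 500 cells counted in the well; inconclusive = wells under 500 cells, flagged as cytotoxic or low count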
# Dynein confirm: dynein cargo transport inhibitors, GR-EGFP translocation, confirmation, imaging, high-content imaging, GR-EGFP cells; shares compounds with Dynein transport; 3617.4 GR-EGFP nuclear translocation imaging, dexamethasone-induced; calls only at 20 µM; 69% of 1,000 active; AID 463116, 2010;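 active = inhibition of receptor movement into the nucleus at or above a set limit in both runs, with normal cell brightness and cell count; inconclusive = limit reached in only one run, brightness and count normal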;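 also: dexamethasone at 1 µM final in well for 30 min; nuclear minus cytoplasmic GR-EGFP mean intensity difference in channel 2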
# * marks the source's active call; other numbers are inactive results; i = inactive; ? = inconclusive; . = no result given; + = active, no number.
SMILES,Dynein transport,Furin inh,HSV augment,Autophagy mod,Insulin prom inh,Ins promoter up,Dynein confirm
CC(C)(CNS(C)(=O)=O)SCc1ccc(Cl)cc1,0.957,-9.9,.,i,-21.4,-0.11,.
CCCCNc1ccc2c3c(cccc13)C(=O)N(CCCC)C2=O,-6.07*,-6.0,.,.,.,.,+
Cc1ccc(S(=O)(=O)N2CCOCC2)cc1C(=O)NC(=S)N1CC(C)OC(C)C1 (stereo not given),1.52,-21.8,i,.,.,-0.12,.
CC(/C=N/NC(=O)Cc1cccs1)=C\c1ccccc1,0.415,-15.8,i,i,-7.7,-0.04,.
O=C(N/C(=C/c1cccs1)C(=O)N1CCOCC1)c1ccccc1,-0.274,-27.0,i,i,-7.1,0.12,.
Cc1cccc(-n2cc(CNCCc3nc(C)cc(C)n3)c(-c3cccc(F)c3)n2)c1,-0.272,-18.6,i,.,.,-2.68,.
CC1(C)CC(N=c2cc(-c3ccccc3)oc3ccc(Cl)cc23)CC(C)(C)N1,-3.52*,10.7,i,+,-57.1,?,i
CC1(C)Cc2c(sc3c4nnnn4c4nnnn4c23)CO1,-4.73*,-4.3,i,i,-100.0,0.53,i
CC(C)CCc1noc(CN(CC2CCC2)CC2CCCO2)n1 (stereo not given),1.41,-11.2,i,.,.,-0.6,.
CCOCc1c(C(=O)NC2CCCCCC2)oc2ccccc12,0.512,-14.0,i,i,.,-0.32,.
COc1ccccc1S(=O)(=O)c1ccccc1[N+](=O)[O-],1.67,-6.4,i,i,-41.7,0.21,.
N#CCCS(=O)(=O)c1nnnn1-c1ccccc1,-5.03*,-14.5,i,i,28.6,-0.38,?
ClC1=C(Cl)C(Cl)=C(Cl)C1=C/C=C/c1ccccc1,-4.08*,-7.9,i,.,.,-1.65,i
COc1ccc(N(C(=O)CCl)C(C(=O)NCCc2ccccc2)c2cccs2)cc1 (stereo not given),-5.32*,-7.2,i,i,-163.2,.,+
CC(=O)n1cc(C(C[N+](=O)[O-])SCCN)c2ccccc21 (stereo not given),-3.82*,-4.4,i,i,25.6,-0.47,i
O=C1CC(Sc2ncccn2)C(=O)N1c1ccccc1 (stereo not given),-1.12,-13.6,i,i,28.6,0.3,.
CCOC(=O)CNC(=O)c1cn(CC)c(=O)c2cc(OC)c(OC)cc12,-0.817,-18.7,i,i,.,1.1,.
Clc1ccc(-c2nnc(Sc3nc4ccccc4o3)c3ccccc23)cc1,-4.1*,-7.1,i,i,33.3,.,+
CCOC(=S)SCC(=O)Nc1ncc(C)s1,-4.14*,-12.9,i,.,.,0.46,i
O=C(NCc1cccnc1)c1ccc(-c2ccc(Cl)cc2)o1,-0.42,-22.9,i,i,.,0.1,.
COc1ccc(Nc2ccccc2N)cc1,-5.13*,-20.2,?,i,.,-2.57,i
COc1ccc(-n2cc(-c3ccccc3)c3c(N4CC(C)OC(C)C4)ncnc32)cc1 (stereo not given),-1.37,-20.6,i,i,-14.3,-1.92,.
COc1cc2c(cc1NS(=O)(=O)N1CCCCC1)oc1ccccc12,-0.341,-9.9,i,i,-21.4,1.83,.
Cc1c(NC(=O)CC2NC(=O)NC2=O)c(=O)n(-c2ccccc2)n1C (stereo not given),-0.446,-19.1,i,i,16.7,-0.35,.
Cc1sc(NC(=O)c2sc3nc4c(C)cccc4cc3c2N)c(C#N)c1C,-4.92,-6.8,i,+,-22.0,.,+

# Assay outcomes deposited in PubChem BioAssay by several laboratories.
